Consider 23 molecules from ChEMBL document CHEMBL4043160, “Facile alkylation of 4-nitrobenzotriazole and its platelet aggregation inhibitory activity” (Bioorg Med Chem, 2017).

Activity calls are given as the source filed them. No cut-off for these calls is given here.

Sequence of P2Y purinoceptor 12 (Homo sapiens) (Q9H244 whole entry): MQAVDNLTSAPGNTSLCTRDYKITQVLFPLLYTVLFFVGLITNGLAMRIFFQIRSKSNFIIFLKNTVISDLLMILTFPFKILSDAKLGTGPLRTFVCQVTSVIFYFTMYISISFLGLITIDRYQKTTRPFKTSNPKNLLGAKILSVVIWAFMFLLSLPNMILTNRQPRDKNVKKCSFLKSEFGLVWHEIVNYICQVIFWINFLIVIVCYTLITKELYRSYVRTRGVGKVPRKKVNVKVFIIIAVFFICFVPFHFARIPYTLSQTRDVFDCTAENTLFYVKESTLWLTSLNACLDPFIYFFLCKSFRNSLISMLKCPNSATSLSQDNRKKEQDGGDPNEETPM

The assay has as its target P2Y purinoceptor 12 (Homo sapiens) (UniProt Q9H244). The assay is described as follows: Agonist activity at P2Y12 in human platelets assessed as effect on VASP phosphorylation at 200 uM by CY-QUANT VASP/P2Y12 ELISA method. An outline of the steps:
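VASP phosphorylation read by CY-QUANT VASP/P2Y12 ELISA kit, run per manufacturer's instructions. Platelets were exposed to PGE1, and PGE1-induced phosphorylation was set as 100%. ADP served as the P2Y12 agonist reference. Compounds were tested at 200 µM together with ADP. Per se effect at 200 µM was checked with PGE1 alone, without ADP.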
Turning to `CCCCCCn1nnc2c([N+](=O)[O-])cccc21`, the result was inactive.

For `CCCCCn1nnc2c([N+](=O)[O-])cccc21`, the outcome was inactive. As for `O=[N+]([O-])c1cccc2c1nnn2Cc1ccccc1`, the entry is “inactive”; as for `CCCn1nnc2c([N+](=O)[O-])cccc21`, “inactive”. Regarding `CCCCn1nc2cccc([N+](=O)[O-])c2n1`, the outcome was inactive. With `O=C(c1ccccc1)n1nnc2c([N+](=O)[O-])cccc21` the entry was “inactive”; with `CCCCCCCCn1nc2cccc([N+](=O)[O-])c2n1`, “inactive”; with `O=[N+]([O-])c1cccc2nn(Cc3ccccc3)nc12`, “inactive”. Turning to `CCCCCn1nc2cccc([N+](=O)[O-])c2n1`, the result was inactive.

`CCCCCCCn1nnc2c([N+](=O)[O-])cccc21`: the outcome was inactive. In the case of `CCCn1nc2cccc([N+](=O)[O-])c2n1`, the result was inactive. As for `CCCCCCn1nc2cccc([N+](=O)[O-])c2n1`, the entry is “inactive”; as for `CCCCn1nnc2c([N+](=O)[O-])cccc21`, “inactive”; as for `Cn1nnc2c([N+](=O)[O-])cccc21`, “inactive”. With `O=[N+]([O-])c1cccc2nn(CCCCl)nc12` the entry was “inactive”; with `CCn1nc2cccc([N+](=O)[O-])c2n1`, “inactive”; with `Cn1nc2cccc([N+](=O)[O-])c2n1`, “inactive”. For the molecule `Cc1ccc(S(=O)(=O)n2nnc3c([N+](=O)[O-])cccc32)cc1`, the result was inactive. With `Cn1nnc2cccc([N+](=O)[O-])c21` the entry was “inactive”; with `O=[N+]([O-])c1cccc2c1nnn2CCCCl`, “inactive”. With `CCCCCCCn1nc2cccc([N+](=O)[O-])c2n1` the entry was “inactive”.

Regarding `CCn1nnc2c([N+](=O)[O-])cccc21`, the outcome was inactive. Regarding `CCCCCCCCn1nnc2c([N+](=O)[O-])cccc21`, the result was inactive.
